In article PMC8851646 (ACS Omega, 2022):
Values after ≈ are worked out from the molar mass of the structure shown. Where two headings read alike, the source gives them in different places.

Key:
[1] = test system: K. pneumoniae NB29017 co-cultured with T. pyriformis; experiment: T. pyriformis/K. pneumoniae; type: cell-based, Klebsiella pneumoniae; conditions: for activity in the Tp/Kp assay: manual pilot screens and D1 analog set
[2] = Compound stability, LC-MS of freshly dissolved powder; type: physicochemical; conditions: impure by LC–MS from freshly dissolved powder
[3] = test system: K. pneumoniae wbbM mutant (NB29018) co-cultured with T. pyriformis; experiment: Tp/Kp co-culture assay with cell surface-defective wbbM mutant; type: cell-based, Klebsiella pneumoniae; conditions: Tp threshold 4625–18,500 Tp/mL
K. pneumoniae NB29017 [4] = experiment: Qualitative inhibition of mucoid appearance of colonies on solid LB agar; type: cell-based, Klebsiella pneumoniae; conditions: 4 fully mucoid, 0 nonmucoid, by eye
Summary of the method: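 Test compound dissolved in DMSO (12.8 mg/mL stock) and mixed into melted LB agar at 0–16 μg/mL final, then set in six-well plates. Mucoid wild-type NB29017 streaked for single colonies in each well. Plates incubated 18 h at 37 °C, then 2 h at 4 °C. Mucoid appearance scored by eye from 0 (none) to 4 (normal hypermucoid).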

Staphylococcus aureus = experiment: Antibacterial MIC, Gram-positive control; type: cell-based; conditions: read-out: MIC Sa
K. pneumoniae NB29017 [5] = experiment: Electron microscopy of cell surface material; type: cell-based, Klebsiella pneumoniae; conditions: grown in SM medium with 32 μg/mL compound
Summary of the method: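 K. pneumoniae NB29017 grown overnight with shaking at 37 °C in 10 mL SM medium, with or without test compound at 32 μg/mL. Diluted 1:50 into the same medium and grown to OD600 of about 2. Cells pelleted at 3000g and washed in Na-cacodylate pH 7.2. Fixed 2 h at 4 °C (2.5% glutaraldehyde, 1% tannic acid, 0.1 M Na-cacodylate, pH 7.2). Pelleted, taken up in cacodylate buffer and examined by electron microscopy.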

[6] = Cytotoxicity in K562 cells; type: cell-based; conditions: human
Red blood cell hemolysis = type: cell-based, sheep; conditions: sheep, erythrocytes from defibrinated sheep blood, pH 7.5
[7] = read-out: IC50 Tp/Kp, Table 1, freshly dissolved powder, top concentration 20 μM
[8] = read-out: Tp/Kp IC50, Table 2, expressed as μg/mL for comparison to agar values
[9] = read-out: Tp/Kp IC50, archived powder, side by side on the same assay plate, Tp set at 25000
[10] = read-out: Tp/Kp IC50, resynthesis batch, side by side on the same assay plate, Tp set at 25000

| stability [2] | SMILES | activity in the Tp/Kp assay [1] | activity in the Tp/Kp wbbM assay [3] | qualitative score on solid medium (K. pneumoniae NB29017 [4]; 1 μg/mL compound in agar) | qualitative score on solid medium (K. pneumoniae NB29017 [4]; 2 μg/mL compound in agar) | qualitative score on solid medium (K. pneumoniae NB29017 [4]; 4 μg/mL compound in agar) | qualitative score on solid medium (K. pneumoniae NB29017 [4]; 8 μg/mL compound in agar) | qualitative score on solid medium (K. pneumoniae NB29017 [4]; 16 μg/mL compound in agar) | IC50 [1, 7] [nM] | IC50 [1, 8] [µg/mL] | IC50 [1, 9] [nM] | IC50 [1, 10] [nM] | MIC (Staphylococcus aureus) [µg/mL] | surface polysaccharide material by electron microscopy (K. pneumoniae NB29017 [5]) | IC50 [6] [µM] | hemolysis at 1 h (Red blood cell hemolysis) [%] |
| --- | --- | --- | --- | --- | --- | --- | --- | --- | --- | --- | --- | --- | --- | --- | --- | --- |
|  | Oc1nc(S)nnc1-c1cccs1 [B1, OC1N=C(S)N=NC=1C2=CC=CS2] | active |  |  |  |  |  |  |  |  |  |  |  |  |  |  |
|  | COc1nc(SC)nnc1C [Di, COc1nc(nnc1C)SC] | inactive |  |  |  |  |  |  |  |  |  |  |  |  |  |  |
|  | Cc1cc(O)c(C)c(O)c1C(=O)O [compound 9, Cc1cc(O)c(C)c(O)c1C(O)=O] | active |  |  |  |  |  |  |  |  |  |  |  |  |  |  |
|  | O=C(O)c1ccccc1O [compound 10, OC(=O)c1ccccc1O] | active |  |  |  |  |  |  |  |  |  |  |  |  |  |  |
|  | Cc1cccc(O)c1C(=O)O [compound 16, Cc1cccc(O)c1C(O)=O] | active |  |  |  |  |  |  |  |  |  |  |  |  |  |  |
| unstable | CCOC(=O)/C(=N\NC(N)=S)c1cccs1 [compound 25, CCOC(=O)/C(=N\NC(N)=S)/C1=CC=CS1] |  |  |  |  |  |  |  |  |  |  |  |  |  |  |  |
|  | Cc1nnc(-c2ccccc2)nc1O [compound 34, Cc1nnc(nc1O)c2ccccc2] | active | retained activity |  |  |  |  |  |  |  |  |  |  |  |  |  |
|  | Cc1nnc(SCC(=O)Nc2ccc(Br)cc2)nc1O [compound 35, Cc1nnc(nc1O)SCC(=O)Nc2ccc(Br)cc2] | active | retained activity |  |  |  |  |  |  |  |  |  |  |  |  |  |
|  | COc1ccc(-c2csc(NC(=O)c3ccc(C(=O)Nc4nc(-c5ccc(OC)c(OC)c5)cs4)s3)n2)cc1OC [compound 62, COc1ccc(cc1OC)C5=CSC(NC(=O)C2=CC=C(S2)C(=O)NC3=NC(=CS3)c4cc(OC)c(cc4)OC)=N5] |  | retained potency | 2 | 0 | 0 | 0 | 0 | 1 | 0.001 | 1.7 | 0.67 | > 32 | devoid of any surface material | > 210 | 11.7 |
|  | CCOC(=O)c1ccc2nc(NC(=O)c3cccs3)sc2c1 [compound 64, CCOC(=O)c3ccc2N=C(NC(=O)C1=CC=CS1)Sc2c3] |  | retained potency | 0 | 0 | 0 | 0 | 0 | 120 | 0.04 | 362 | 186 | > 128 |  | > 386 | 14.9 |
|  | CCOc1ccc2nc(NC(=O)c3cc(=O)c4ccc(C)cc4o3)sc2c1 [compound 65, CCOc4ccc3N=C(NC(=O)C2=CC(=O)c1ccc(C)cc1O2)Sc3c4] |  |  | 2 | 2 | 2 | 2 | 1 | 70 | 0.03 |  |  | > 128 |  | > 168 | 1.5 |
|  | O=C(Nc1nnc(Cl)s1)c1ccco1 [compound 67, O=C(NC1=NN=C(Cl)S1)C2=CC=CO2] |  |  | 1 | 0 | 0 | 0 | 0 | 490 | 0.11 |  |  | > 128 |  | > 557 | 1.5 |
|  | Cc1cc(C)c2c(=O)cc(C(=O)Nc3nc4ccc(F)cc4s3)oc2c1 [compound 68, Cc2cc(C)c1C(=O)C=C(Oc1c2)C(=O)NC4=Nc3ccc(F)cc3S4] |  |  | 3 | 3 | 1 | 1 | 1 | 910 |  |  |  | > 128 |  | > 348 | 2.2 |
|  | COc1ccc(Br)c(/C=N/NC(=O)COc2ccc(-c3ccccc3)cc2)c1 [compound 69, COc3ccc(Br)c(/C=N/NC(=O)COc1ccc(cc1)c2ccccc2)c3] |  |  | 0 | 0 | 0 | 0 | 0 | 50 |  |  |  | > 128 |  | > 291 | 4.1 |
|  | O=C(/C=C/c1ccccc1)Nc1ccc(C(=O)Nc2nccs2)cc1 [compound 70, O=C(/C=C/c1ccccc1)Nc2ccc(cc2)C(=O)NC3=NC=CS3] |  |  | 3 | 1 | 0 | 0 | 0 | 1100 |  |  |  | > 128 |  | > 367 | 17.6 |
|  | CC12CC3(C)CC(C(=O)O)(C1)CC(C(=O)O)(C2)C3 [compound 73, CC12CC3(C)CC(C1)(CC(C2)(C3)C(O)=O)C(O)=O] |  |  | 4 | 3 | 3 | 3 | 2 | 1100 |  |  |  | > 128 |  | > 508 | 2.8 |
|  | CCOc1ccc2nc(NC(=O)c3ccc4ncsc4c3)sc2c1 [compound 74, CCOc4ccc3N=C(NC(=O)c2ccc1N=CSc1c2)Sc3c4] |  |  | 2 | 0 | 0 | 0 | 0 | 370 |  |  |  | > 128 |  | > 361 | 26.9 |
|  | CCOc1cccc(C(=O)Nc2ccc(-c3nc4ccccc4[nH]3)cc2)c1 [compound 79, CCOc1cccc(c1)C(=O)Nc2ccc(cc2)C4Nc3ccccc3N=4] |  |  | 2 | 2 | 2 | 2 |  | 1330 |  |  |  | > 128 |  | 341 | 40.6 |
|  | CCCCNC(=O)NS(=O)(=O)c1cccs1 [compound 82, CCCCNC(=O)NS(=O)(=O)C1=CC=CS1] |  |  | 4 | 4 | 3 | 3 | 2 | 2580 |  |  |  | > 128 |  | > 489 | 7.4 |
|  | O=C(O)c1cc(Br)ccc1F [compound 166, OC(=O)c1cc(Br)ccc1F] |  |  |  |  |  |  |  | 1300 |  |  |  | > 128 |  | > 584 | 2.5 |
|  | CCN(CC)/C(N)=N\c1ccc(NC(=O)c2ccc(C(=O)Nc3ccc(/N=C(\N)N(CC)CC)cc3)cc2)cc1 [compound 170, CCN(CC)/C(/N)=N/c1ccc(cc1)NC(=O)c2ccc(cc2)C(=O)Nc3ccc(cc3)\N=C(\N)/N(CC)CC] |  |  |  |  |  |  |  | 2200 |  |  |  | 8 (≈ 14.7 µM) |  | 102 | 1.9 |
|  | O=[N+]([O-])c1cnc2ccc(Cl)cc2c1O [compound 182, [O-][N+](=O)c2cnc1ccc(Cl)cc1c2O] |  |  |  |  |  |  |  | 420 |  |  |  | > 128 |  | 75.4 | 2.4 |
|  | O=C(CCCN1CCC(O)(c2ccc(Br)cc2)CC1)c1ccc(F)cc1 [compound 185, OC2(CCN(CCCC(=O)c1ccc(F)cc1)CC2)c3ccc(Br)cc3] |  |  |  |  |  |  |  | 850 |  |  |  | > 128 |  | 16.5 | 4.5 |
|  | COC1C(OC(C)=O)CC(=O)OC(C)CC2OC2/C=C/C(=O)C(C)CC(CC=O)C1OC1OC(C)C(OC2CC(C)(O)C(OC(=O)CC(C)C)C(C)O2)C(N(C)C)C1O (centres unmarked) [compound 186, COC4C(OC2OC(C)C(OC1CC(C)(O)C(OC(=O)CC(C)C)C(C)O1)C(C2O)N(C)C)C(CC=O)CC(C)C(=O)/C=C/C3OC3CC(C)OC(=O)CC4OC(C)=O] |  |  |  |  |  |  |  | 5400 |  |  |  | 2 (≈ 2.38 µM) |  | 8.54 |  |
|  | Cc1nc(O)n2ncc(Br)c2n1 [compound 187, CC2=NC1=C(Br)C=NN1C(O)=N2] |  |  |  |  |  |  |  | 160 |  |  |  | > 128 |  | > 559 | 2.5 |
|  | C=CC1(C)CC(OC(=O)CSc2ccc(N)cc2)C2(C)C(C)CCC3(CCC(=O)C32)C(C)C1O (centres unmarked) [compound 191, C=CC4(C)CC(OC(=O)CSc1ccc(N)cc1)C2(C)C(C)CCC3(CCC(=O)C23)C(C)C4O] |  |  |  |  |  |  |  | 3220 |  |  |  | ≤ 0.06 |  | 35.8 | 2 |
